Laboratory results: ChEMBL document CHEMBL1125781, “Peptide to glycopeptide: glycosylated oligopeptide renin inhibitors with attenuated in vivo clearance properties” (J Med Chem, 1991)
*1 amine or outer side, *2 acyl side, *3 side chain or, on linkers, in order; H or OH if unused. Where a SMILES comes first, the peptide text is derived from it. [ ]: non-standard residue; d: D form. The star is where a group is joined. ξ: configuration not given here. X1 = CC(C)C[C@H](N[*:1])[C@@H](O)C[C@H](C(=O)[*:2])C(C)C; NH(2-picolyl-N-oxide) = [O-][n+]1ccccc1CN*; NMeH = CN[C@@H](Cc1c[nH]cn1)C(=O)O; NHCH2(2-pyridyl) = c1ccc(CN*)nc1; X2 = CC(=O)NC1C(N*)OC(CO)C(O)C1O; Ile(3ξ) = CCC(C)[C@H](N)C(=O)O; NHC(CH2OH)3 = OCC(CO)(CO)N*; X3 = OCC1OC(N*)C(O)C(O)C1O; Boc = CC(C)(C)OC(=O)*; CO = O=C([*:1])[*:2]

Tests used:
Assay type in all cases: functional, organism-based
Rattus norvegicus [1] = species: Rattus norvegicus; experiment: Compound was tested for the biliary recovery dose in rats
Method in brief: (§1)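 Anesthetized, bile duct cannulated rats given peptide by tail vein injection, 1 mg kg⁻¹ or the molar equivalent, in 3 mM citric acid/saline vehicle. Blood taken from the orbital sinus at 5 and 60 min. Serum inhibitor concentration measured by renin enzyme activity assay. Percent of recovered dose in bile and urine determined over the 3-h study period. Means, n = 4.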

Rattus norvegicus [2] = species: Rattus norvegicus; experiment: Compound was tested for the urinary recovery dose in rats; conditions: Urine; method in brief: as §1
Rattus norvegicus [3] = experiment: Serum concentration at 5 min after iv administration in bile duct cannulated rat; method in brief: as §1
Rattus norvegicus [4] = experiment: Serum concentration at 60 min after iv administration in bile duct cannulated rat; method in brief: as §1
Rattus norvegicus [5] = experiment: Serum concentration at 60 min after iv administration in bile duct cannulated rat.; method in brief: as §1
Rattus norvegicus [6] = experiment: Serum concentration at 5 min after iv administration in bile duct cannulated rat.; method in brief: as §1

Row | Compound | Recovery (Rattus norvegicus [1]) [%] | Recovery (Rattus norvegicus [2]) [%] | Serum concentration (Rattus norvegicus [3]) [nM] | Serum concentration (Rattus norvegicus [4]) [nM] | Serum concentration (Rattus norvegicus [5]) [nM] | Serum concentration (Rattus norvegicus [6]) [nM]
1 | CCC(C)[C@H](NC(=O)[C@@H](C[C@H](O)[C@H](CC(C)C)NC(=O)[C@H](Cc1c[nH]cn1)N(C)C(=O)[C@H](Cc1ccccc1)NC(=O)[C@@H]1CCCN1C(=O)[C@H](CC(=O)NC1OC(CO)C(O)C(O)C1NC(C)=O)NC(=O)OC(C)(C)C)C(C)C)C(=O)NCc1cccc[n+]1[O-] (stereo partly specified) (Boc-D(X2)PF[NMeH][X1][Ile(3ξ)]-{NH(2-picolyl-N-oxide)}) | 33 | 67 | 2580 | 158 | – | –
2 | CCC(C)[C@H](NC(=O)[C@@H](C[C@H](O)[C@H](CC(C)C)NC(=O)[C@H](Cc1c[nH]cn1)N(C)C(=O)[C@H](Cc1ccccc1)NC(=O)[C@@H]1CCCN1C(=O)[C@H](CC(=O)NC1OC(CO)C(O)C(O)C1NC(C)=O)NC(=O)OC(C)(C)C)C(C)C)C(=O)NCc1ccccn1 (stereo partly specified) (Boc-D(X2)PF[NMeH][X1][Ile(3ξ)]-{NHCH2(2-pyridyl)}) | 76 | 24 | 1790 | – | 20 | –
3 | CCC(C)[C@H](NC(=O)[C@@H](C[C@H](O)[C@H](CC(C)C)NC(=O)[C@H](Cc1c[nH]cn1)N(C)C(=O)[C@H](Cc1ccccc1)NC(=O)[C@@H]1CCCN1C(=O)[C@H](CC(=O)NC1OC(CO)C(O)C(O)C1O)NC(=O)OC(C)(C)C)C(C)C)C(=O)NCc1ccccn1 (stereo partly specified) (Boc-D(X3)PF[NMeH][X1][Ile(3ξ)]-{NHCH2(2-pyridyl)}) | 65 | 35 | 2190 | 39 | – | –
4 | CCC(C)[C@H](NC(=O)[C@@H](C[C@H](O)[C@H](CC(C)C)NC(=O)[C@H](Cc1c[nH]cn1)N(C)C(=O)[C@H](Cc1ccccc1)NC(=O)[C@@H]1CCCN1C(=O)NC(CO)(CO)CO)C(C)C)C(=O)NCc1cccc[n+]1[O-] (stereo partly specified) ({NHC(CH2OH)3-CO}-PF[NMeH][X1][Ile(3ξ)]-{NH(2-picolyl-N-oxide)}) | 83 | 17 | – | – | 15 | 1100
